Most compounds without a hit are left out; they make up all but 1.9% or so of the library.
NOD2 RIPK2 PPI: NOD2-RIPK2 binding disruptors in cells, primary screen, fluorescence, CHO cells, BLA complementation | Receptor-interacting serine/threonine-protein kinase 2 (Homo sapiens), O43353 | CCF4 ratio | inhibition, % at 4.98 µM | 360,000 tested, 0.38% active; in the data active = inhibition above about 21%;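 also: 0% = vehicle only and 100% = reference blocker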
MC4R antagonist: MC4R antagonists of cAMP signaling, primary screen, cell-based, TR-FRET, antagonist arm of biased-ligand search; MC4R-expressing cells, MTII-stimulated cAMP, LANCE TR-FRET; inhibition, % at 6.5 µM; 360,000 tested, 0.48% active; AID 540295, 2011;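 active = inhibition above its plate's cutoff, the mean of tested wells on that plate plus 3 SD, cut at about 29% in these data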;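 also: 0% = Melanotan II alone and 100% = Melanotan II plus saturating MCL0020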
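material = U2OS cells stably expressing human melanocortin 4 receptor (MC4R) | also added = Melanotan II challenge | dosing = single nominal compound dose of 6.5 µM | detection = TR-FRET with Eu-cAMP and labeled anti-cAMP, 671 nm | replication = singlicate | timing = compound 30 min, challenge 1 h, detection 1 h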
MC4R barr agon: MC4R agonists recruiting beta-arrestin, primary screen, cell-based, luminescence, agonist arm of biased-ligand search; 360,000 tested, 0.98% active; Melanocortin receptor 4 (Homo sapiens), P32245; U2OS MC4R beta-arrestin complementation; percent of melanotan II response, DMSO zero; activation, % at 8.9 µM;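 active = activation above a per-plate cutoff, the mean activation of sample wells on that plate plus 3 SD, cut at about 8% in these data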
NTR1 agonist: agonists of human NTR1, primary screen, imaging, U2OS cells, beta-arrestin-GFP, high content; Neurotensin receptor type 1 (Homo sapiens), P30989; AID 493036, 2011; 330,000 tested, 0.17% active; activation, % at 20 µM; NTR1-U2OS beta-arrestin-GFP spot imaging, agonist mode;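 active = activation at or above 40% of the spot to cytoplasm intensity ratio, with at least 20 cells analyzed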;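 also: 0% = DMSO without peptide and 100% = 100 nM NTR1 peptide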
TLR4-MyD88 BLA: inhibitors of TLR4-MyD88 association in cells, primary screen, cell-based, HeLa CL3-4, BLA complementation, FRET ratio. Toll-like receptor 4 (Homo sapiens) + Myeloid differentiation primary response protein …. HeLa CL3-4 TLR4/MyD88 BLA complementation. inhibition, % at 8.4 µM. 200,000 tested, 0.18% active. AID 861, 2007; in the data active = inhibition above about 25%;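 also: 0% = vehicle and 100% = reference inhibitor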
TLR9-MyD88 inh: inhibitors of TLR9-MyD88 association in cells, primary screen, cell-based, CHO, BLA complementation, fluorescence; 340,000 tested, 0.21% active; AID 504734, 2011; inhibition, % at 4.98 µM; CCF4 FRET ratio;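 active = inhibition above the mean over all tested compounds plus 3 SD, cut at about 21% in these data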;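 also: 0% = DMSO only wells and 100% = clavulanate BLA inhibitor control wells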
Starred values were filed as active, the others as inactive; / = no result given.

SMILES | NOD2 RIPK2 PPI | MC4R antagonist | MC4R barr agon | NTR1 agonist | TLR4-MyD88 BLA | TLR9-MyD88 inh
C=C1C(=O)C=C2CN(C(=O)c3ccccc3)[C@@](Cc3ccc(F)cc3)(C(=O)OC)[C@@H]12 | 48* | 25 | -2 | 2 | -8 | 9
Cc1ccc(Cn2ccsc2=NC(=O)CCl)cc1 | 0 | 9 | 15* | 0 | 10 | -2
CCOc1cc(/C=C2/C(=O)ON=C2C)ccc1OCc1ccccc1F | 1 | 18 | -2 | 75* | 11 | 11
N/C(=N\OC(=O)c1ccccc1Br)c1ccc([N+](=O)[O-])cc1 | -7 | -16 | 8.6* | 1 | / | 0
CCOc1ccc(NC(=O)Cc2ccccc2)cc1 | -8 | 1 | -1 | 1 | -15 | -6
CN(C)c1nccc(Nc2ccccc2)c1C#N | -8 | -7 | -2 | -1 | 3 | 9
O=C(NCCOc1ccccc1Cl)c1cc(F)c(F)cc1Cl | 5 | 20 | -1 | 4 | 9 | -3
CCOc1ccc(NC(=O)COC(=O)C2COc3ccccc3O2)cc1 (stereo not drawn) | -17 | 5 | 3 | / | / | -6
O=C(CSc1ccccc1)Nc1ccc(-c2nc3ccccc3[nH]2)cc1 | 3 | 13 | 11* | 0 | 0 | -2
Cc1ccccc1OCc1nnc(SCC(=O)Nc2ccc3nc(SCC(=O)NC(C)(C)C)sc3c2)n1C | -1 | 0 | 11* | 8 | -17 | 3
CC(C)c1nc(SCC(=O)N2CCCCCC2)c2c(=O)n(C)c(=O)n(C)c2n1 | -3 | 7 | -4 | 6 | / | 5
O=C(NCC(=O)N1CCCC(C(F)(F)F)C1)c1cccs1 (stereo not drawn) | 1 | 17 | 0 | / | / | -2
CCN1CCN(C(=O)CCCCCn2c(=O)[nH]c3cc(C(=O)OC)ccc3c2=O)CC1 | -4 | -3 | -2 | -1 | 6 | -1
O=C(c1ccc(Cl)cc1)c1cnc(Nc2ccccc2Cl)s1 | 4 | 7 | 9.9* | 4 | 2 | 14
Cc1ccnc(NC(=O)c2ccc(C(=O)c3ccccc3)cc2)c1 | 4 | 10 | 1 | 1 | / | -4
Cc1ccc(CN2C(=O)N/C(=C\c3ccc(N4CCOCC4)cc3)C2=O)cc1 | -2 | -2 | 8.6* | 3 | 7 | 0
Cc1ccc(C)c(NC(=S)N2CCN(c3cccc(C(F)(F)F)c3)CC2)c1 | -3 | 8 | 9.1* | 1 | 10 | -13
COc1cccc(-n2nc(C#N)c(Cl)cc2=O)c1 | 70* | -2 | -2 | -2 | 6 | 17
CCCCN1CC(N2CCN(C(=O)c3ccco3)CC2)CS1(=O)=O (stereo not drawn) | -10 | / | / | / | / | /
CCOC(=O)c1c(NC(=O)C2CCCO2)sc(C(N)=O)c1C (stereo not drawn) | 8 | 0 | 2 | 0 | -6 | -1
CCCn1c(C)cc(C(=O)COC(=O)c2cc(=O)[nH]c3ccccc23)c1C | 3 | -4 | 8.9* | / | / | -20
Cc1ccc(C(=O)N2CCN(C/C=C/c3ccccc3)CC2)cc1S(=O)(=O)N1CCOCC1 | -1 | -4 | -1 | / | / | -2
C/C=C(\C)C(=O)OC1[C@H](OC(C)=O)C2(CO)C(CC1(C)C)C1=CCC3C4(C)CCC(O[C@@H]5O[C@H](C(=O)O)[C@@H](O[C@@H]6O[C@H](CO)[C@@H](O)[C@H](O)[C@H]6O)[C@H](O)[C@H]5O[C@H]5O[C@H](CO)[C@@H](O)[C@H](O)[C@H]5O)[C@](C)(CO)C4CCC3(C)[C@]1(C)C[C@H]2O (stereo partly drawn) | 30* | 95* | -4 | / | / | 58*
O=[N+]([O-])c1c(NCCCO)cc(Sc2ccc(Cl)cc2)c2nonc12 | 8 | -36 | -4 | / | 0 | 9
